Measured values from ChEMBL document CHEMBL1153337, “Small molecule antagonists of the gonadotropin-releasing hormone (GnRH) receptor: structure-activity relationships of small heterocyclic groups appended to the 2-phenyl-4-piperazinyl-benzimidazole template” (Bioorg Med Chem Lett, 2009).

Columns and labels:
[1] = target: CYP2D6 (Homo sapiens, UniProt P10635); experiment: Inhibition of CYP2D6 at 3 uM; assay type: ADME
[2] = Oral bioavailability in orchidectomized Sprague-Dawley rat at 30 mg/kg after 1 day; assay type: ADME, organism-based; conditions: male, in vivo
Outline: (§1)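 Orchidectomized SD rats, single oral dose of 30 mg/kg in PEG 400; iv arm 1 mg/kg in 20% DMSO/PEG 200 for bioavailability; one-day PK study.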

[3] = target: T1, Gonadotropin-releasing hormone receptor (Homo sapiens, UniProt P30968); experiment: Antagonist activity at human recombinant GnRH receptor expressed in HEK293 cells assessed as reduction in (D-Trp6)-GnRH-stimulated IP production by whole cell assay; assay type: functional, cell-based
T1 sequence (P30968 whole entry): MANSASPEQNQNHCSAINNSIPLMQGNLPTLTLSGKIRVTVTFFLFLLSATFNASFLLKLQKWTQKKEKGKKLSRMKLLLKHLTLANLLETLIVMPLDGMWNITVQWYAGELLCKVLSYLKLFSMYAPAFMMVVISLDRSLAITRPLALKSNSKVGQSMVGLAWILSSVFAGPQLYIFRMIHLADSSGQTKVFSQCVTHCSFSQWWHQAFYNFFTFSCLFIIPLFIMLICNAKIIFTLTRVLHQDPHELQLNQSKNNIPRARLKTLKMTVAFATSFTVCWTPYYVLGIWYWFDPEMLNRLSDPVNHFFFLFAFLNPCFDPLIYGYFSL
Outline: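 Whole-cell assay, cells stimulated with (D-Trp6)-GnRH; compound-driven reduction of inositol phosphate read as IC50.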

[4] = Solubility at pH 7.4; assay type: physicochemical; conditions: buffer
[5] = test system: Rattus norvegicus; experiment: Change in serum leutinizing hormone level in orchidectomized rat at 30 mg/kg, po after 0.5 hrs relative to control; assay type: functional
Outline: (§2)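 Orchidectomized rats (stable elevated LH after testosterone feedback removal), oral gavage 30 mg/kg in PEG 400 vs vehicle cohort, n = 6 per group; serum LH sampled over 24 h, relative LH with t = 0 set to 100; change = treated minus vehicle average.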

[6] = target: T2, Gonadotropin-releasing hormone receptor (Rattus norvegicus, UniProt P30969); experiment: Displacement of [125I]-(D-Trp6)-GnRH from rat GnRH receptor
T2 sequence (P30969 whole entry): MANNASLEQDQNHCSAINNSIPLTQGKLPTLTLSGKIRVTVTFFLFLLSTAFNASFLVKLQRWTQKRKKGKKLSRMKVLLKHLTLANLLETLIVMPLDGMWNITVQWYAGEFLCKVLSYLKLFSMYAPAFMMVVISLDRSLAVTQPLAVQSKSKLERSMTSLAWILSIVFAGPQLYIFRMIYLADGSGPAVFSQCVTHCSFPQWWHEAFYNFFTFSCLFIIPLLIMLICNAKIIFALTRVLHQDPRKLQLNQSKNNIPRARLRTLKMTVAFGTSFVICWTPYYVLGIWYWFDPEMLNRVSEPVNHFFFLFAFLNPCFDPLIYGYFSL
Outline: (§3)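 Competition binding at overexpressed human or rat GnRH receptors against 125I-(D-Trp6)-GnRH; IC50 averaged from two independent experiments run in triplicate.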

[7] = Reduction in leutinizing hormone release in (D-Trp6)-GnRH-stimulated rat primary pituitary cells by RIA; assay type: functional, cell-based; conditions: Pituitary gland cell
Outline: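 Primary rat pituitary cells stimulated with (D-Trp6)-GnRH; compound-driven reduction of LH release read as IC50.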

[8] = test system: Rattus norvegicus; experiment: Change in serum leutinizing hormone level in orchidectomized rat at 30 mg/kg, po after 6 hrs relative to control; assay type: functional; outline: as §2
[9] = Clearance in orchidectomized Sprague-Dawley rat at 1 mg/kg, iv after 1 day; assay type: ADME, organism-based; design: dose 1 mg/kg, route intravenous; conditions: male, in vivo
Outline: (§4)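 Orchidectomized SD rats, single iv dose of 1 mg/kg in 20% DMSO/PEG 200; one-day PK study.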

[10] = target: CYP3A4 (Homo sapiens, UniProt P08684); experiment: Inhibition of CYP3A4 at 3 uM; assay type: ADME
Sequence of CYP3A4 (P08684 whole entry): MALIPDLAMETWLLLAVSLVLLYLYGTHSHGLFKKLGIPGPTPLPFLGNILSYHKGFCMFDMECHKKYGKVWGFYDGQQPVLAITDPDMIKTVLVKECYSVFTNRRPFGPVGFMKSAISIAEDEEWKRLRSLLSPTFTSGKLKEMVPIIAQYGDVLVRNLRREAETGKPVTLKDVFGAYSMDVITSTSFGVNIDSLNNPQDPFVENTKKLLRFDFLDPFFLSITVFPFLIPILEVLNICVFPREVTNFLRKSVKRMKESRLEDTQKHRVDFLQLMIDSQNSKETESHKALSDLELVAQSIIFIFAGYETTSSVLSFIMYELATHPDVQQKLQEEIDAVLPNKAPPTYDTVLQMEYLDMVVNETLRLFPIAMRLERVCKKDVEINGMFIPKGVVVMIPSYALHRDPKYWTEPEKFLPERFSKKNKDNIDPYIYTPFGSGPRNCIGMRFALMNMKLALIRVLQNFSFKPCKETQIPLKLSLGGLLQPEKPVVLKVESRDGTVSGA

[11] = test system: Rattus norvegicus; experiment: Change in serum leutinizing hormone level in orchidectomized rat at 30 mg/kg, po after 2 hrs relative to control; assay type: functional; outline: as §2
[12] = Volume of distribution at steady state in orchidectomized Sprague-Dawley rat at 1 mg/kg, iv after 1 day; assay type: ADME, organism-based; design: dose 1 mg/kg, route intravenous; conditions: male, in vivo, read-out: Vdss; outline: as §4
[13] = target: T1, Gonadotropin-releasing hormone receptor; experiment: Displacement of [125I]-(D-Trp6)-GnRH from human GnRH receptor; outline: as §3
[14] = Half life in orchidectomized Sprague-Dawley rat at 30 mg/kg, po after 1 day; assay type: ADME, organism-based; design: dose 30 mg/kg, route oral; conditions: male, in vivo; outline: as §1
[15] = target: CYP2C9 (Homo sapiens, UniProt P11712); experiment: Inhibition of CYP2C9 at 3 uM; assay type: ADME
Sequence of CYP2C9 (P11712 whole entry): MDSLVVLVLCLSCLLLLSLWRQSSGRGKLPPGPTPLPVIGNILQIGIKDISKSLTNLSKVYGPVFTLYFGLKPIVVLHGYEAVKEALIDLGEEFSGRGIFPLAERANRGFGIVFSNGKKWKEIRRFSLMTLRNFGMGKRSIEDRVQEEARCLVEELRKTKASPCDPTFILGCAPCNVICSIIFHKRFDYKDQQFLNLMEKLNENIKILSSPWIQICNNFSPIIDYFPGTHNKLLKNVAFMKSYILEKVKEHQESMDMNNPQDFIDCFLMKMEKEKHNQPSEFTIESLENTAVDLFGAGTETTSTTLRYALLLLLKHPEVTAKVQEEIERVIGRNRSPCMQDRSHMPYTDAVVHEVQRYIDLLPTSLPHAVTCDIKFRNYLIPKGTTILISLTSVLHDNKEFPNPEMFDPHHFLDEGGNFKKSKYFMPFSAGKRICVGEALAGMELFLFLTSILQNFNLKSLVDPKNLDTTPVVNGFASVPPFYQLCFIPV

[16] = test system: Rattus norvegicus; experiment: Change in serum leutinizing hormone level in orchidectomized rat at 30 mg/kg, po after 1 hr relative to control; assay type: functional; outline: as §2
[17] = test system: Rattus norvegicus; experiment: Change in serum leutinizing hormone level in orchidectomized rat at 30 mg/kg, po after 24 hrs relative to control; assay type: functional; outline: as §2
[18] = test system: Rattus norvegicus; experiment: Change in serum leutinizing hormone level in orchidectomized rat at 30 mg/kg, po after 4 hrs relative to control; assay type: functional; outline: as §2
[19] = Metabolic stability in rat liver microsomes assessed as half life; assay type: ADME, Microsome
[20] = AUC (0 to alpha) in orchidectomized Sprague-Dawley rat at 30 mg/kg, po after 1 day; assay type: ADME, organism-based; design: dose 30 mg/kg, route oral; conditions: male, plasma; outline: as §1
[21] = Half life in orchidectomized Sprague-Dawley rat at 1 mg/kg, iv after 1 day; assay type: ADME, organism-based; design: dose 1 mg/kg, route intravenous; conditions: male, in vivo; outline: as §4

Sequence of CYP2D6 (P10635 whole entry): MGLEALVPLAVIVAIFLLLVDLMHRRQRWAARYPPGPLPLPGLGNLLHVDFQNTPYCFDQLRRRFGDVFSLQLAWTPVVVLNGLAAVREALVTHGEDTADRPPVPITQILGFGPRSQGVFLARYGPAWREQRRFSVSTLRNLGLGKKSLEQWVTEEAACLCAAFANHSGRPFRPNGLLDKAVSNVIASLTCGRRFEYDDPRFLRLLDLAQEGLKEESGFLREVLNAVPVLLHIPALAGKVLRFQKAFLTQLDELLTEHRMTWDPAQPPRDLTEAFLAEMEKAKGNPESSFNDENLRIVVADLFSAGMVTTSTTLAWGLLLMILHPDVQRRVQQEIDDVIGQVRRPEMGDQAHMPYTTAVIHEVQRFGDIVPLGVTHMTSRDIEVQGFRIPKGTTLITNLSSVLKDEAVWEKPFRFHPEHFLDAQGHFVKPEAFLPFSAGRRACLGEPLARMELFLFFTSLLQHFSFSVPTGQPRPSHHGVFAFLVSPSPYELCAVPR

In the case of `CCn1cnc(CN2CCN(c3cccc4[nH]c(-c5ccc(C(C)(C)C)cc5)nc34)CC2)c1C`, the inhibition at 3 µM [1] is reported as 14%, the bioavailability [2] is reported as 93% and the IC50 [3] is reported as 0.014 µM. The solubility [4] was > 100 µg/mL, the Activity [5] was -0.2 and the IC50 [6] was 0.024 µM. It also gave an IC50 [7] of 0.2 µM, an Activity [8] of -32.3 and a clearance [9] of 134 mL/min/kg. The inhibition at 3 µM [10] was 73%, the Activity [11] was -52.8 and the Vd [12] was 2.7 L/kg. The IC50 [13] was 0.007 µM, the half-life [14] was 222 min and the inhibition at 3 µM [15] was 27%. The Activity [16] was -18, the Activity [17] was -3.5 and the Activity [18] was 14.5. For the same compound, the half-life [19] was 21 min, the AUC at 24 h [20] was 3440 ng·h/mL and the half-life [21] was 18 min.
